Test results taken from ChEMBL document CHEMBL1275602, “Daptomycin is effective for treatment of experimental endocarditis due to methicillin-resistant and glycopeptide-intermediate Staphylococcus epidermidis” (Antimicrob Agents Chemother, 2010).
Converted amounts (≈) assume the structure as drawn. The source made the active and inactive calls.

Key:
[1] = test system: Staphylococcus epidermidis; experiment: Antimicrobial activity against glycopeptide-intermediate Staphylococcus epidermidis NRS6 by broth microdilution method; type: functional
Method in brief: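 Broth microdilution in cation-adjusted Mueller-Hinton broth following CLSI procedures. MIC and MBC determined for each strain. For daptomycin the broth was adjusted to 50 μg/ml calcium. S. aureus ATCC 29213 served as the test control strain.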

Oryctolagus cuniculus [2] = experiment: Cmin in methicillin-resistant Staphylococcus epidermidis 375 infected rabbit at 60 mg/kg, iv; details: in vivo
[3] = test system: Staphylococcus epidermidis; experiment: Bacteriostatic activity against methicillin-resistant Staphylococcus epidermidis 375 at 2 times MIC after 24 hrs by time kill analysis; type: functional, organism-based
Method in brief: (§1)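 Time-kill in CAMHB. Overnight culture gave a final inoculum of 5 × 10^5 to 1 × 10^6 CFU/ml. […] Viable counts taken at 0, 4 and 24 h, with carryover removed by dilution. Bactericidal meant at least a 3-log10 CFU/ml fall at 24 h versus the inoculum. Run in duplicate.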

[4] = test system: Staphylococcus epidermidis; experiment: Bactericidal activity against glycopeptide-intermediate Staphylococcus epidermidis NRS6 assessed as reduction in bacterial CFU at 2 times MIC after 24 hrs by time kill analysis; type: functional
[5] = test system: Staphylococcus epidermidis; experiment: Antimicrobial activity against methicillin-resistant Staphylococcus epidermidis 375 by broth microdilution method; type: functional
Method in brief: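 Broth microdilution in cation-adjusted Mueller-Hinton broth following CLSI procedures. MIC and MBC determined for each strain. For daptomycin the broth was adjusted to 50 μg/ml calcium.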

[6] = test system: Staphylococcus epidermidis; experiment: Antimicrobial activity against methicillin-resistant Staphylococcus epidermidis 375 in acute infective endocarditis rabbit model assessed as bacterial titer per gram of vegetation at 15 mg/kg administered every 6 hrs, iv measured after 48 hrs; type: functional
Method in brief: (§2)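 New Zealand White rabbits (2 kg) with catheter-induced aortic valve endocarditis. Infected i.v. 48 h after catheter placement with 1 ml of about 1 × 10^9 CFU/ml. Bacteremia confirmed before therapy. Computer-controlled infusion via the vena cava simulated human PK for 48 h. Killed after 6 further half-lives. Vegetations cultured as log10 CFU/g; sterile meant no growth after one week. 15–17 animals per arm.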

[7] = test system: Staphylococcus epidermidis; experiment: Bacteriostatic activity against glycopeptide-intermediate Staphylococcus epidermidis NRS6 at 0.5 times MIC after 24 hrs by time kill analysis; type: functional, organism-based; method in brief: as §1
[8] = test system: Staphylococcus epidermidis; experiment: Antimicrobial activity against methicillin-resistant Staphylococcus epidermidis 375 in acute infective endocarditis rabbit model assessed as bacterial titer per gram of vegetation at 15 mg/kg administered every 12 hrs, iv measured after 48 hrs; type: functional; method in brief: as §2
[9] = test system: Staphylococcus epidermidis; experiment: Bacteriostatic activity against glycopeptide-intermediate Staphylococcus epidermidis NRS6 at MIC after 24 hrs by time kill analysis; type: functional, organism-based; method in brief: as §1
[10] = test system: Staphylococcus epidermidis; experiment: Antimicrobial activity against methicillin-resistant Staphylococcus epidermidis 375 in acute infective endocarditis rabbit model assessed as sterile vegetation level at 15 mg/kg, iv administered every 6 hrs measured after 48 hrs; type: functional; method in brief: as §2
[11] = test system: Staphylococcus epidermidis; experiment: Antimicrobial activity against glycopeptide-intermediate Staphylococcus epidermidis NRS6 in acute infective endocarditis rabbit model assessed as bacterial titer per gram of vegetation at 15 mg/kg administered every 12 hrs, iv measured after 48 hrs; type: functional; method in brief: as §2
[12] = test system: Staphylococcus epidermidis; experiment: Antimicrobial activity against methicillin-resistant Staphylococcus epidermidis 375 in acute infective endocarditis rabbit model assessed as sterile vegetation level at 15 mg/kg, iv administered every 12 hrs measured after 48 hrs; type: functional; method in brief: as §2
[13] = test system: Staphylococcus epidermidis; experiment: Bacteriostatic activity against methicillin-resistant Staphylococcus epidermidis 375 at MIC after 24 hrs by time kill analysis; type: functional, organism-based; method in brief: as §1
[14] = test system: Staphylococcus epidermidis; experiment: Antimicrobial activity against glycopeptide-intermediate Staphylococcus epidermidis NRS6 in acute infective endocarditis rabbit model assessed as sterile vegetation level at 15 mg/kg administered every 12 hrs, iv measured after 48 hrs; type: functional; method in brief: as §2
[15] = test system: Staphylococcus epidermidis; experiment: Bacteriostatic activity against glycopeptide-intermediate Staphylococcus epidermidis NRS6 at 2 times MIC after 24 hrs by time kill analysis; type: functional, organism-based; method in brief: as §1
[16] = test system: Staphylococcus epidermidis; experiment: Bacteriostatic activity against methicillin-resistant Staphylococcus epidermidis 375 at 0.5 times MIC after 24 hrs by time kill analysis; type: functional, organism-based; method in brief: as §1
[17] = test system: Staphylococcus epidermidis; experiment: Bactericidal activity against methicillin-resistant Staphylococcus epidermidis 375 at 2 times MIC after 24 hrs by time kill analysis; type: functional, organism-based; method in brief: as §1
Oryctolagus cuniculus [18] = experiment: Cmin in rabbit at 10 mg/kg/day, iv; type: ADME, organism-based; set-up: route intravenous; details: in vivo
Method in brief: (§3)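 Rabbits given drug i.v. over 15 min by computer-controlled infusion pump, designed to reproduce human serum PK (6 or 10 mg/kg/day human-equivalent regimens). Mean trough and Cmax measured in serum.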

[19] = test system: Staphylococcus epidermidis; experiment: Antimicrobial activity against glycopeptide-intermediate Staphylococcus epidermidis NRS6 in acute infective endocarditis rabbit model assessed as sterile vegetation level at 10 mg/kg/day, iv after 48 hrs; type: functional
Method in brief: (§4)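 New Zealand White rabbits (2 kg) with catheter-induced aortic valve endocarditis were infected i.v. with 1 ml of about 1 × 10^9 CFU/ml 48 h after catheter placement. Dosing started 48 h after infection by computer-controlled i.v. infusion simulating human PK, given over 15 min for 48 h. Animals were killed after 6 half-lives. Vegetations were cultured and reported as log10 CFU/g. Sterile meant no growth, including 1-week broth culture. 15 to 17 animals per arm.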

[20] = test system: Staphylococcus epidermidis; experiment: Antimicrobial activity against methicillin-resistant Staphylococcus epidermidis isolates; type: functional
[21] = test system: Staphylococcus epidermidis; experiment: Antimicrobial activity against methicillin-resistant Staphylococcus epidermidis 375 in acute infective endocarditis rabbit model assessed as bacterial titer per gram of vegetation at 6 mg/kg/day, iv after 48 hrs; type: functional; method in brief: as §2
[22] = Cmax in rabbit at 10 mg/kg, iv; details: in vivo
[23] = test system: Staphylococcus epidermidis; experiment: Bactericidal activity against glycopeptide-intermediate Staphylococcus epidermidis NRS6 at 2 times MIC after 24 hrs by time kill analysis; type: functional, organism-based
Method in brief: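 Time-kill in CAMHB with a starting inoculum of 5 × 10^5 to 1 × 10^6 CFU/ml from an overnight culture. […] Viable counts at 0, 4 and 24 h, with carryover handled by dilution. Bactericidal was defined as a ≥3-log10 CFU/ml fall at 24 h versus the inoculum. Run in duplicate.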

[24] = test system: Staphylococcus epidermidis; experiment: Antimicrobial activity against methicillin-resistant Staphylococcus epidermidis 375 in acute infective endocarditis rabbit model assessed as sterile vegetation level at 10 mg/kg/day, iv after 48 hrs; type: functional; method in brief: as §2
[25] = test system: Staphylococcus epidermidis; experiment: Antimicrobial activity against methicillin-resistant Staphylococcus epidermidis 375 in acute infective endocarditis rabbit model assessed as bacterial titer per gram of vegetation at 10 mg/kg/day, iv after 48 hrs; type: functional; method in brief: as §2
[26] = test system: Staphylococcus epidermidis; experiment: Antimicrobial activity against glycopeptide-intermediate Staphylococcus epidermidis NRS6 in acute infective endocarditis rabbit model assessed as bacterial titer per gram of vegetation at 10 mg/kg/day, iv after 48 hrs; type: functional; method in brief: as §4
[27] = test system: Staphylococcus epidermidis; experiment: Antimicrobial activity against methicillin-resistant Staphylococcus epidermidis 375 in acute infective endocarditis rabbit model assessed as sterile vegetation level at 6 mg/kg/day, iv after 48 hrs; type: functional; method in brief: as §2
[28] = Cmax in rabbit at 10 mg/kg/day, iv; type: ADME, organism-based, Oryctolagus cuniculus; set-up: dose 10 mg/kg/day, route intravenous; details: in vivo; method in brief: as §3
[29] = test system: Staphylococcus epidermidis; experiment: Antimicrobial activity against glycopeptide-intermediate Staphylococcus epidermidis NRS6 in acute infective endocarditis rabbit model assessed as bacterial titer per gram of vegetation at 6 mg/kg/day, iv after 48 hrs; type: functional; method in brief: as §4
[30] = test system: Staphylococcus epidermidis; experiment: Antimicrobial activity against glycopeptide-intermediate Staphylococcus epidermidis NRS6 in acute infective endocarditis rabbit model assessed as sterile vegetation level at 6 mg/kg/day, iv after 48 hrs; type: functional; method in brief: as §4

Work on `CO[C@H]1/C=C/O[C@@]2(C)Oc3c(C)c(O)c4c(O)c(c(/C=N/N5CCN(C)CC5)c(O)c4c3C2=O)NC(=O)/C(C)=C\C=C\[C@H](C)[C@H](O)[C@@H](C)[C@@H](O)[C@@H](C)[C@H](OC(C)=O)[C@@H]1C` [RIFAMPIN] yielded an MBC [1] greater than 0.25 µg/mL and an MIC [1] of 0.008 µg/mL (≈ 0.00972 µM).
In the case of `CN[C@H](CC(C)C)C(=O)N[C@H]1C(=O)N[C@@H](CC(N)=O)C(=O)N[C@H]2C(=O)N[C@H]3C(=O)N[C@H](C(=O)N[C@H](C(=O)O)c4cc(O)cc(O)c4-c4cc3ccc4O)[C@H](O)c3ccc(c(Cl)c3)Oc3cc2cc(c3O[C@@H]2O[C@H](CO)[C@@H](O)[C@H](O)[C@H]2O[C@H]2C[C@](C)(N)[C@H](O)[C@H](C)O2)Oc2ccc(cc2Cl)[C@H]1O` [VANCOMYCIN], the Cmin (Oryctolagus cuniculus [2]) is reported as 20 µg/mL, the Activity [3] is reported as “Active” and the “fold change (FC)” value [4] is reported as 2.8. The MBC [5] was 4 µg/mL (≈ 2.76 µM), the log10cfu [6] was 2 and the Activity [7] was “Active”. The log10cfu [8] was 2, the Activity [9] was “Active” and the Activity [10] was 33%. For the same compound, the log10cfu [11] was 7.1, the MBC [1] was 16 µg/mL (≈ 11 µM) and the MIC [1] was 8 µg/mL (≈ 5.52 µM). The Activity [12] was 19%, the Activity [13] was “Active” and the Activity [14] was 0%. The Activity [15] was “Active” and the Activity [16] was “Active”.
In the case of `CCCCCCCCCC(=O)N[C@@H](Cc1c[nH]c2ccccc12)C(=O)N[C@H](CC(N)=O)C(=O)N[C@@H](CC(=O)O)C(=O)N[C@@H]1C(=O)NCC(=O)N[C@@H](CCCN)C(=O)N[C@@H](CC(=O)O)C(=O)N[C@H](C)C(=O)N[C@@H](CC(=O)O)C(=O)NCC(=O)N[C@H](CO)C(=O)N[C@@H]([C@H](C)CC(=O)O)C(=O)N[C@@H](CC(=O)c2ccccc2N)C(=O)O[C@@H]1C`, the Activity [17] is reported as “Active”, the Cmin (Oryctolagus cuniculus [18]) is reported as 18.04 µg/mL and the Activity [19] is reported as 0%. The MIC [20] was no less than 2 µg/mL, the log10cfu [21] was 0 and the Cmax [22] was 146 µg/mL. For the same compound, the MBC [5] was 1 µg/mL (≈ 0.617 µM), the MIC [5] was 0.5 µg/mL (≈ 0.309 µM) and the Activity [23] was “Active”. The Activity [24] was 73%, the MBC [1] was 4 µg/mL (≈ 2.47 µM) and the MIC [1] was 2 µg/mL (≈ 1.23 µM). It also gave a log10cfu [25] of 0, a log10cfu [26] of 3.9 and an Activity [27] of 60%. The Cmax [28] was 146 µg/mL, the log10cfu [29] was 3.7 and the Activity [30] was 6%.
GENTAMICIN gave an MIC [1] of 64 µg/mL.
